Compounds with a hit are over-represented: about 4.2% of the library has one in this group of screens.
Lipid droplet: modulators of hepatic lipid droplet formation; AML12 mouse hepatocytes, oleate lipid droplets, BODIPY imaging; inhibition, % at 6.5 µM; 240,000 compounds, 0.4% hits;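 active means lipid droplet intensity inhibited by at least 50%, with more than 500 cells counted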
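Technique: fluorescence imaging, 20x objective, two fields per well / Assay system: AML12 hepatocytes (mouse) / Measure: % inhibition of lipid droplet signal / Doses: 6.5 µM single-point dosing / Incubation: overnight exposure / Reagent: 100 µM oleic acid challenge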
ANO1 activ: activates or potentiates the mouse TMEM16A chloride channel; Q8BHY3; HEK293 TMEM16A/YFP-H148Q/I152L, iodide quench fluorescence; stronger effect = lower value; B-score at 10 µM; 340,000 compounds, 0.3% hits; AID 623877;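 active means fluorescence-ratio B-score plate-corrected deviation score at least 3 library SD below zero, with starting fluorescence score within 5 deviations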;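 further: channel opened by trigger with iodide after compound preincubation; score built on the fluorescence ratio of max minus min over baseline; more negative score means more quench and so TMEM16A activation or potentiation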
Target sequence (Q8BHY3 whole entry, looked up): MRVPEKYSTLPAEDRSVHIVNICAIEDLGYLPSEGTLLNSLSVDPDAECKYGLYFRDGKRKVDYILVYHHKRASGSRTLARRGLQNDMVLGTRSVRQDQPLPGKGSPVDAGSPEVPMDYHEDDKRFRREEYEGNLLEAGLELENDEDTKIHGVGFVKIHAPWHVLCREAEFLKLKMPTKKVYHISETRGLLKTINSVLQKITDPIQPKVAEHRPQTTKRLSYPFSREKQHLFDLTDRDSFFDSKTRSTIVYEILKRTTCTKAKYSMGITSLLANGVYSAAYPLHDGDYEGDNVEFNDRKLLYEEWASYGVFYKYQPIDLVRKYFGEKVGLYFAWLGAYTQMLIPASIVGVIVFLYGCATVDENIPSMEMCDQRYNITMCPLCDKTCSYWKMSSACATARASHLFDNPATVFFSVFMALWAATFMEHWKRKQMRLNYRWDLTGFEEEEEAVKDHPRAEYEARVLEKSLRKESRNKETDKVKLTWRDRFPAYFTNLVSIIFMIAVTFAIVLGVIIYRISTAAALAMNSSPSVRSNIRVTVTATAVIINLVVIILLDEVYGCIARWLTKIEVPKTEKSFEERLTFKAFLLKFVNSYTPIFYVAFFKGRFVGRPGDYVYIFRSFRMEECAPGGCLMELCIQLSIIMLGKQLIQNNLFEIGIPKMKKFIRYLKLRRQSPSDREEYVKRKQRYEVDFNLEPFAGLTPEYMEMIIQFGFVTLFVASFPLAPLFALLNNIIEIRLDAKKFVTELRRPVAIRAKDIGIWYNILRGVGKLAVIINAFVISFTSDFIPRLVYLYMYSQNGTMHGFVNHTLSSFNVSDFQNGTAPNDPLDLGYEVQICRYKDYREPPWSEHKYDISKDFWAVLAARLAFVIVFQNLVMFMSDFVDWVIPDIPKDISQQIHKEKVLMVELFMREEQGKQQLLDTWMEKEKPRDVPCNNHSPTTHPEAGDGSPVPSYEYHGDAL
TMEM16A inh: blocks the mouse calcium-activated chloride channel TMEM16A | Q8BHY3 | 310,000 compounds, 1.2% hits | normalized B-score (activity score, 25-100; higher = stronger inhibition) at 10 µM | HEK293 TMEM16A/YFP iodide influx fluorescence, ionomycin;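 active means ratio plate-corrected score three or more library SD toward inhibition, starting fluorescence score within five deviations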;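 further: score derived from kinetic fluorescence span divided by baseline fluorescence per well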
CHOP inhibitor: inhibitors of CHOP induction in ER stress response; CHO-K1 CHOP-promoter luciferase, tunicamycin-induced, 15-18 h; inhibition, % at 10 µM; 220,000 compounds, 3.8% hits; AID 2732;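 active means compounds that reduced the stress-induced luciferase reporter signal by more than about 70% of percent inhibition, limit read from the data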;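 further: 0% = tunicamycin plus vehicle and 100% = wells without tunicamycin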
UPR CHOP act: activators of apoptotic arm of unfolded protein response (CHOP). CHO-CHOP luciferase reporter, UPR activation, luminescence; percent of tunicamycin response over DMSO baseline. activation, % at 10 µM. 330,000 compounds, 0.34% hits. AID 449763;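 active means at 10 µM dose, activation of 40% or more, normalized to positive control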;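 further: 100% = tunicamycin at 10 µg/mL and 0% = DMSO alone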
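Test system: CHO-CHOP cells, stable luciferase reporter of PERK-eIF2a-CHOP signalling | Quantity: 500 CHO-CHOP cells per well | Buffer or medium: F12 plus 10% serum | Compound dosing: 10 µM single point, 0.5% DMSO | Schedule: 6 h compound treatment, 37 °C | Signal: Luciferase luminescence | Control set: Tunicamycin high control, DMSO low control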
UPR XBP1 act: activators of adaptive arm of unfolded protein response (XBP1); AID 463104; CHO-XBP1 luciferase reporter, IRE1-XBP1 UPR activation, luminescence; percent of tunicamycin response, DMSO as zero; activation, % at 20 µM; 330,000 compounds, 0.33% hits;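 active means versus positive control, 20 µM dose yields 30% or more activation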;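 further: 100% = tunicamycin at 10 µg/mL and 0% = DMSO only wells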
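incubation = overnight seeding at 37 °C, 6 h compound treatment at 37 °C | assay system = CHO-XBP1 cells stably carrying IRE1-XBP1-driven luciferase reporter | input = 1000 cells per well | detection = luciferase luminescence | dosing = single point, 20 µM final compound, 1% DMSO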
An asterisk follows results filed as active; i = inactive; nt = not tested or not shown.

SMILES	Lipid droplet	ANO1 activ	TMEM16A inh	CHOP inhibitor	UPR CHOP act	UPR XBP1 act
CCN(CC1CCCO1)C(=O)C1CCN(C2CCN(Cc3ccccc3C)CC2)CC1 (centres undefined)	-7	i	i	nt	-2	-3
O=S(=O)([N-]c1nc2ccccc2nc1-[n+]1ccc(-c2ccncc2)cc1)c1ccccc1	3	-5.3*	i	-2	1	2
O=[N+]([O-])c1ccc(/C=N/n2c(-c3ccccc3)n[nH]c2=S)cc1	-23	i	i	nt	0	-2
c1ccc(-c2ncc(CN3CCN(c4ccccn4)CC3)[nH]2)cc1	-5	i	i	3	-1	1
CCOc1ccc(NC(=O)/C=C/c2ccc(OC)cc2)c([N+](=O)[O-])c1	-2	i	i	15	-1	3
O=C(Cc1c(F)cccc1Cl)NNC(=O)c1ccccc1Cl	nt	i	nt	nt	0	2
Fc1ccc(NC(=S)Nc2cc(-c3ccccc3)[nH]n2)cc1Cl	6	i	i	70*	0	-2
Cc1ccc(SCC(=O)N2c3ccccc3Sc3ccccc32)cc1	nt	i	100*	41	-2	-1
N/C(=N\OCc1ccc([N+](=O)[O-])cc1)c1ccccn1	-4	i	i	83*	-9	-10
Cc1nc2nc(SCC(=O)c3ccc([N+](=O)[O-])cc3)[nH]c2cc1Br	18	i	i	2	-2	-1
CCN(CC(=O)Nc1c(F)cccc1F)C(=O)CCNS(=O)(=O)c1ccccc1C(F)(F)F	nt	i	i	nt	1	-3
COc1ccc(Nc2nc(N)nc(CN3CCOCC3)n2)cc1	nt	i	i	25	0	-2
Cc1nnc2n(C3CCCCC3)c(=O)c3c4c(sc3n12)COC(C)(C)C4	nt	-15*	i	38	2	3
Cc1cccc(N2CCN(C(=O)C3CC(=O)N(C4CCCC4)C3)CC2)c1C (centres undefined)	14	i	i	nt	-1	-4
O=C(Nc1ccc2c(c1)OCO2)c1cc2ncc(Br)cn2n1	69*	i	nt	3	nt	nt
C=C1C(=O)C23CCC4C(C)(C(=O)OC)CCCC4(C)C2CCC1(O)C3 (centres undefined)	nt	-8.6*	nt	nt	nt	nt
Cc1cccc(NC(=O)c2c(O)c3cccc4c3n(c2=O)CCC4)n1	nt	nt	nt	-5	nt	nt
O=C(NCC(=O)N1CCCC1)c1ccc(Cl)cc1	-1	i	i	nt	4	-3
COc1cc(CC(=O)N/N=C/c2ccc([N+](=O)[O-])cc2)c([N+](=O)[O-])cc1OC	0	i	i	34	-1	2
c1ccc(-c2nc(-c3ccncc3)no2)cc1	0	i	i	-3	5	1
COc1ccc(OCC(O)CNC(C)c2ccccc2)cc1 (centres undefined)	-14	i	i	nt	-2	2
CC1CCc2nc(NC(=O)c3ccco3)sc2C1 (centres undefined)	-4	i	i	71*	-7	-7
CCOC(=O)c1sc(N(Cc2ccccc2)C(=O)CSc2ncn[nH]2)nc1C	1	i	i	64	0	-3
Cc1ccc(O)c(C2=Nc3ccccc3N=C(c3ccco3)C2)c1	nt	i	i	87*	-1	0
O=C(COC(=O)COc1ccc(Br)cc1)NCc1ccc2c(c1)OCO2	nt	i	nt	nt	-1	-3
SMILES	Lipid droplet	ANO1 activ	TMEM16A inh	CHOP inhibitor	UPR CHOP act	UPR XBP1 act
CCOC(=O)C1C(c2ccccc2Cl)NC(=O)N(C)C1(O)C(F)(F)F (centres undefined)	nt	i	i	70*	-2	0
COc1ccc(Cl)cc1NC(=O)CN1CCC(n2nnc3cc(C)ccc32)CC1	-22	i	i	73*	1	-4
COC(=O)c1cc2nc(-c3ccc(OC)cc3)cc(C(F)(F)F)n2n1	nt	i	i	70*	2	-5
COc1ccc(OC)c(C(=O)CSc2nnc(-c3ccc(OC)c(OC)c3)o2)c1	10	nt	nt	80*	nt	nt
CC(=O)O[C@H]1C(=O)[C@@]2(C)C([C@H](OC(=O)c3ccccc3)[C@]3(O)C[C@H](OC(=O)[C@H](O)[C@@H](NC(=O)c4ccccc4)c4ccccc4)C(C)=C1C3(C)C)[C@]1(OC(C)=O)CO[C@@H]1C[C@@H]2O (some centres undefined)	nt	nt	nt	88*	nt	nt
Cc1onc(-c2c(F)cccc2Cl)c1C(=O)N1CCCC1	nt	i	nt	nt	-2	-2
C/C(=N\NC(=O)CNc1cccc(C(F)(F)F)c1)c1ccc(Br)cc1	0	i	i	94*	2	2
CCOC(=O)c1c(NC(=O)CSc2n[nH]c(CNc3ccccc3)n2)sc(C)c1C	2	i	i	91*	0	-4
COc1ccc(C(=O)N/N=C/c2sc3ccccc3c2O)cc1	-11	i	i	24	nt	nt
S=C(NCCSCc1c(Cl)cccc1Cl)Nc1ccccc1	nt	i	100*	32	2	-2
CCOc1ccc(OCC)c(NS(=O)(=O)c2cccc3nsnc23)c1	-17	i	i	83*	1	1
O=c1cc(N2CCCCC2)c(-c2ccccc2)nn1Cc1c(Cl)cccc1Cl	nt	-26*	25*	5	0	-2
CC(C)CCCCCCNC(=S)Nc1ccc(S(=O)(=O)N2CCOCC2)cc1	-4	i	100*	76*	-1	4
CCOC(=O)Cn1cc(/C=N/N2C(=O)C3C4C=CC(C4)C3C2=O)c2ccccc21 (centres undefined)	2	i	i	2	0	3
COc1cc(NC(=O)Nc2ccccc2)c(OC)cc1NC(=O)CN1CCCCC1	11	i	i	90*	2	-2
CC(C)COc1ccc(-c2nn(-c3ccccc3)cc2C(=O)Nc2nccs2)cc1	-11	i	i	11	1	-1
OC12CCCCC1C(c1ccc3c(c1)OCO3)N(Cc1ccc(F)cc1)CC2 (centres undefined)	nt	i	i	90*	-3	0
COc1ccc(C(=O)CC(=O)c2ccccc2O)cc1	10	i	i	nt	6	-5
O=C1OC(c2ccc(F)cc2)=N/C1=C\c1ccc(Br)o1	0	i	i	73*	1	-1
COc1ccc(-c2csc(NC(=S)NC(=O)/C=C/c3ccco3)n2)cc1OC	-46	i	i	95*	nt	nt
COc1cccc(/C=N/NC(=O)CNC(=O)C(c2ccccc2)c2ccccc2)c1O	4	i	i	nt	3	0
COc1ccc(CCNC(=O)Cn2nc(C)c3c(C)n(-c4ccccc4)nc3c2=O)c(OC)c1	7	-7.9*	i	nt	0	0

From PubChem BioAssay
